Tests used:
[1] = substrate: COC1=C(OC)/C(=C/COP(=O)(O)COCCn2cnc3c(N)ncnc32)OC1=O; assay: (§1) Michaelis rate constant is determined by the Lineweaver and Burk method against adenosine deaminase
Procedure, shortened: (§2)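 Reaction velocity measured as µmol/min per mg enzyme across substrate concentrations.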

[2] = substrate: COC1=C(OC)/C(=C/COP(=O)(O)OC[C@H]2O[C@@H](n3cnc4c(N)ncnc43)[C@H](O)[C@@H]2OP(=O)(O)COCCn2cnc3ncnc(N)c32)OC1=O; assay: as §1; procedure, shortened: as §2
[3] = substrate: Nc1ncnc2ncn(CCOCP(=O)(O)O)c12; assay: as §1; procedure, shortened: as §2
[4] = substrate: Nc1ncnc2ncn(COCCO)c12; assay: as §1; procedure, shortened: as §2
[5] = substrate: Nc1ncnc2c1ncn2[C@@H]1O[C@H](COP(=O)(O)O)[C@@H](OP(=O)(O)COCCn2cnc3ncnc(N)c32)[C@H]1O; assay: as §1; procedure, shortened: as §2
[6] = substrate: Nc1ncnc2ncn(CCOCP(=O)(O)O)c12; assay: (§3) Michaelis rate constant is determined by the Lineweaver and Burk method against PRPP synthetase
Procedure, shortened: (§4)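 PRPP synthetase reaction in 10.0 mM potassium phosphate buffer (pH 8.0) with 5.0 mM MgCl₂, 2.5 mM PRPP, 0.04 unit enzyme and AMP or test nucleotide. Reactions ran linearly and were stopped with MeOH after 4 h. Diphosphate or ATP formation was analysed by anion-exchange HPLC. Inhibition was measured at different AMP concentrations plus inhibitor, with 0.002 unit enzyme, 37 °C, 15 min, ATP formation followed by HPLC.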

[7] = substrate: Nc1ncnc2c1ncn2[C@@H]1O[C@H](COP(=O)(O)O)[C@@H](OP(=O)(O)COCCn2cnc3ncnc(N)c32)[C@H]1O; assay: as §3; procedure, shortened: as §4
[8] = substrate: Nc1nc2c(ncn2COCCO)c(=O)[nH]1; details: Chlorocebus sabaeus; Vero
[9] = substrate: Nc1nc(O)c2c(ncn2COCCO)n1; details: Chlorocebus sabaeus; Vero
[10] = substrate: Nc1ncnc2c1ncn2[C@@H]1O[C@H](CO)[C@@H](O)[C@@H]1O; details: herpes simplex virus
[11] = substrate: Nc1ncnc2c1ncn2COCCO; details: herpes simplex virus
[12] = substrate: Nc1ncnc2ncn(COCCO)c12; details: herpes simplex virus
[13] = substrate: Nc1nc(O)c2c(ncn2COCCO)n1; details: herpes simplex virus

B1: Adenosine deaminase (Bos taurus), P56658 (protein)
chain: MAQTPAFNKPKVELHVHLDGAIKPETILYYGRKRGIALPADTPEELQNIIGMDKPLSLPEFLAKFDYYMPAIAGCREAVKRIAYEFVEMKAKDGVVYVEVRYSPHLLANSKVEPIPWNQAEGDLTPDEVVSLVNQGLQEGERDFGVKVRSILCCMRHQPSWSSEVVELCKKYREQTVVAIDLAGDETIEGSSLFPGHVKAYAEAVKSGVHRTVHAGEVGSANVVKEAVDTLKTERLGHGYHTLEDATLYNRLRQENMHFEVCPWSSYLTGAWKPDTEHPVVRFKNDQVNYSLNTDDPLIFKSTLDTDYQMTKNEMGFTEEEFKRLNINAAKSSFLPEDEKKELLDLLYKAYGMPSPASAEQCL
Work on B1 yielded a Km [1] of over 800 µM, a Km [2] of 640 µM and a Km [3] of over 800 µM. For the same protein, the Km [4] was 200 µM and the Km [5] was 160 µM.

B2: Phosphoribosyl pyrophosphate synthase-associated protein 2 (Homo sapiens), O60256 (protein)
chain: MFCVTPPELETKMNITKGGLVLFSANSNSSCMELSKKIAERLGVEMGKVQVYQEPNRETRVQIQESVRGKDVFIIQTVSKDVNTTIMELLIMVYACKTSCAKSIIGVIPYFPYSKQCKMRKRGSIVSKLLASMMCKAGLTHLITMDLHQKEIQGFFNIPVDNLRASPFLLQYIQEEIPDYRNAVIVAKSPASAKRAQSFAERLRLGIAVIHGEAQDAESDLVDGRHSPPMVRSVAAIHPSLEIPMLIPKEKPPITVVGDVGGRIAIIVDDIIDDVDSFLAAAETLKERGAYKIFVMATHGLLSSDAPRRIEESAIDEVVVTNTIPHEVQKLQCPKIKTVDISMILSEAIRRIHNGESMSYLFRNIGLDD
Work on B2 yielded a Km [6] of 4800 µM and a Km [7] of 570 µM.

B3: Thymidine kinase, cytosolic (Homo sapiens), P04183 (protein)
chain: MSCINLPTVLPGSPSKTRGQIQVILGPMFSGKSTELMRRVRRFQIAQYKCLVIKYAKDTRYSSSFCTHDRNTMEALPACLLRDVAQEALGVAVIGIDEGQFFPDIVEFCEAMANAGKTVIVAALDGTFQRKPFGAILNLVPLAESVVKLTAVCMECFREAAYTKRLGTEKEVEVIGGADKYHSVCRLCYFKKASGQPAGPDNKENCPVPGKPGEAVAARKLFAPQQILQCSPAN
With B3 the Km [8] was 2.2 µM, the Km [9] was 18.3 µM and the Km [10] was 1.5 µM. For the same protein, the Km [11] was 2 µM, the Km [12] was 30 µM and the Km [13] was 12.8 µM.
